Assay results taken from ChEMBL document CHEMBL1955789, “3,4-Diarylpiperidines as potent renin inhibitors” (Bioorg Med Chem Lett, 2012).
pIC50: −log10 of the molar value. Each block holds one compound with its values, some of them ahead of it.

Tests used:
Renin [1] = target: T1, Renin (Homo sapiens, UniProt P00797); experiment: Inhibition of human recombinant renin using DNP-Lys-His-Pro-Phe-His-Leu-Val-Ile-His-D,L-Amp as substrate after 3 hrs by fluorimetry
T1 sequence (P00797 whole entry): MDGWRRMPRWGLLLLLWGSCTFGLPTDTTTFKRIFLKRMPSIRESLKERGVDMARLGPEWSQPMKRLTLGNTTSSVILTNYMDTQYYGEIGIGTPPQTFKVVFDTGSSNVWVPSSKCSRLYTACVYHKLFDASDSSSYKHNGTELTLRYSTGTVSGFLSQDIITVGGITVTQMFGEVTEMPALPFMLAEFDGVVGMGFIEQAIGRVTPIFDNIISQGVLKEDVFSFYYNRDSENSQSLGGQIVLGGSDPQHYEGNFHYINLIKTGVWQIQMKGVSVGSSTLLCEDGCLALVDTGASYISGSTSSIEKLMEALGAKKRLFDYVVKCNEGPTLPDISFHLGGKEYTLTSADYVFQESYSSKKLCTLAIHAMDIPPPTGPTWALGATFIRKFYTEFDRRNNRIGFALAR
Method in brief: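 Human recombinant renin at 100 pM incubated with or without inhibitor and 6 µM Q-FRET substrate in 50 mM MOPS, 100 mM NaCl, pH 7.4, 0.002% Tween, 37 °C for 3 h. Fluorescence read at 0 and 3 h (ex 328 nm, em 388 nm). Values are means of at least two experiments.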

Renin [2] = target: T1, Renin; experiment: Inhibition of human recombinant renin using QXL520-Lys-His-Pro-Phe-His-Leu-Val-Ile-His-Lys-(5-FAM) as substrate preincubated for 10 mins prior to substrate addition measure after 1 hr by fluorimetry in the presence of human plasma
Method in brief: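 Frozen human EDTA-plasma thawed and centrifuged at 2900 g for 15 min. Recombinant human renin was added to the supernatant at 1 nM nominal, and inhibitor preincubation was 10 min at 37 °C. Q-FRET substrate was added in Tris/EDTA pH 7.2, then incubated 1 h at 37 °C. Fluorescence read at 0 and 1 h (ex 490 nm, em 520 nm). Means of at least two experiments.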

CYP3A4 [3] = target: T2, CYP3A4 (Homo sapiens, UniProt P08684); experiment: Time dependent inhibition of CYP3A4 using testosterone as substrate at 10 uM for 30 mins; format: ADME; details: probe testosterone
Method in brief: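 CYP3A4 conversion of testosterone (250 µM) to 6β-hydroxytestosterone compared before and after a 30 min preincubation with compound in DMSO. Result expressed as percentage activity loss; 0% change means no measurable time-dependent inhibition.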

CYP3A4 [4] = target: T2, CYP3A4; experiment: Reversible inhibition of CYP3A4 using testosterone as substrate assessed as remaining activity at 10 uM; format: ADME; details: probe testosterone; read-out: Activity
[5] = target: Voltage-gated inwardly rectifying potassium channel KCNH2 (Homo sapiens, UniProt Q12809); experiment: Inhibition of human ERG
[6] = Cmax in Sprague-Dawley rat at 30 mg/kg, po and 5 mg/kg, iv; format: ADME, organism-based; details: in vivo
[7] = Volume of distribution at steady state in Sprague-Dawley rat at 30 mg/kg, po and 5 mg/kg, iv; format: ADME, organism-based; details: in vivo, read-out: Vdss
[8] = Oral bioavailability in Beagle dog at 3 mg/kg; format: ADME, organism-based, Canis lupus familiaris; details: in vivo
[9] = Half life in Beagle dog at 3 mg/kg, po and 1 mg/kg, iv; format: ADME, organism-based, Canis lupus familiaris; details: in vivo
Rattus norvegicus [10] = experiment: Antihypertensive activity in rat dTGR model expressing human renin and angiotensinogen assessed as time of blood pressure lowering effect at 10 mg/kg, po; format: functional
Rattus norvegicus [11] = experiment: Antihypertensive activity in rat dTGR model expressing human renin and angiotensinogen assessed as decrease in blood pressure at 10 mg/kg, po; format: functional
[12] = Half life in Sprague-Dawley rat at 30 mg/kg, po and 5 mg/kg, iv; format: ADME, organism-based; details: in vivo
[13] = Cmax in Beagle dog at 3 mg/kg, po and 1 mg/kg, iv; format: ADME, organism-based, Canis lupus familiaris; details: in vivo
[14] = Volume of distribution at steady state in Beagle dog at 3 mg/kg, po and 1 mg/kg, iv; format: ADME, organism-based, Canis lupus familiaris; details: in vivo, read-out: Vdss
[15] = Oral bioavailability in Sprague-Dawley rat at 30 mg/kg; format: ADME, organism-based; details: in vivo
[16] = Clearance in Sprague-Dawley rat at 30 mg/kg, po and 5 mg/kg, iv; format: ADME, organism-based; details: in vivo
[17] = Clearance in Beagle dog at 3 mg/kg, po and 1 mg/kg, iv; format: ADME, organism-based, Canis lupus familiaris; details: in vivo

T2 sequence (P08684 whole entry): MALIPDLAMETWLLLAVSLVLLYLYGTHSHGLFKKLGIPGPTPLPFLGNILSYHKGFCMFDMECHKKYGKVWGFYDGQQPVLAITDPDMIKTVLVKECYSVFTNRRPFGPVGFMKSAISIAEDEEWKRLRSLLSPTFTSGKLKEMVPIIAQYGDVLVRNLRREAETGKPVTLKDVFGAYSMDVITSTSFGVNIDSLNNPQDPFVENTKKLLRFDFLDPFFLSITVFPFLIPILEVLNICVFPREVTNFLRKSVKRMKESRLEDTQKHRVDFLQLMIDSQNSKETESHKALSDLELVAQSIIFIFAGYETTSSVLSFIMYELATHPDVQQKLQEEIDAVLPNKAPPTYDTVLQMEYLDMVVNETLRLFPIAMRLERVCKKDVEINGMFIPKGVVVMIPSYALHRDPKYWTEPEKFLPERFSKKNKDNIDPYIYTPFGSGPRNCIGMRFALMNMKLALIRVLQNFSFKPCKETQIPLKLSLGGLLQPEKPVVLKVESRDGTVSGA
Voltage-gated inwardly rectifying potassium channel KCNH2, sequence (Q12809 whole entry): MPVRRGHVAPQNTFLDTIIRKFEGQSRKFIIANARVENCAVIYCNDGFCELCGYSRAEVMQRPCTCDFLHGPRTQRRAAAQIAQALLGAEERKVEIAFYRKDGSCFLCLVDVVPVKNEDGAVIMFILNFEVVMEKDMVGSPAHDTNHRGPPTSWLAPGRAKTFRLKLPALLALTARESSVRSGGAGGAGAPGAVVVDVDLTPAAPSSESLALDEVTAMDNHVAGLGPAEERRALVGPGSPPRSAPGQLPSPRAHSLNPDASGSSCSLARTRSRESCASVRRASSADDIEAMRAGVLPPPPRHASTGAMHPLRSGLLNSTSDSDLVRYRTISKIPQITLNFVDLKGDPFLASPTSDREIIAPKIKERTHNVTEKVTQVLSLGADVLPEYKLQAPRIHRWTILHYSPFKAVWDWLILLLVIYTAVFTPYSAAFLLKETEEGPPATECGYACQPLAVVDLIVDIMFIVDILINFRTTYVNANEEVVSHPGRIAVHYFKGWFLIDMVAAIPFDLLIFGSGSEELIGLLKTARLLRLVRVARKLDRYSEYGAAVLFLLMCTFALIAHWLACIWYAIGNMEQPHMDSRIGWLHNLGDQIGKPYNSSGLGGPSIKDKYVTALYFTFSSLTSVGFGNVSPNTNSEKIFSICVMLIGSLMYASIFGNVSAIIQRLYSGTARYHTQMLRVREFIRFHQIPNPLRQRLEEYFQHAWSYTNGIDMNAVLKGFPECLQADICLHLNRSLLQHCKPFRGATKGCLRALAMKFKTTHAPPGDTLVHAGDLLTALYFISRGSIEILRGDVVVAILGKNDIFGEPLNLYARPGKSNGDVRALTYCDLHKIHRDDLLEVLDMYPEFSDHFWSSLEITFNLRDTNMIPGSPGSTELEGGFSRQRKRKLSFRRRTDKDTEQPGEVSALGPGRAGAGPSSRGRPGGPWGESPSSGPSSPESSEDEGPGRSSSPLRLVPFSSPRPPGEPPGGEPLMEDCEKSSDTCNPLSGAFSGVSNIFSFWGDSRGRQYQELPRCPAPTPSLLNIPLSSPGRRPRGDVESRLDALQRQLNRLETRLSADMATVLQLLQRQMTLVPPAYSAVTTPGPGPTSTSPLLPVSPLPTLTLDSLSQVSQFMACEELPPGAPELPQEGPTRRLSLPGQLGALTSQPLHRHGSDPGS

SMILES: CC(=O)NCCc1ccccc1-c1ccc([C@H]2CNCC[C@@H]2c2ccc(F)c(F)c2)c(Cl)c1
pIC50 (Renin [1]): 9.30
pIC50 (Renin [2]): 8.12
inhibition at 0.5 h, 10 µM (CYP3A4 [3]): 49%
activity at 10 µM (CYP3A4 [4]): 98%

SMILES: CC(=O)NCCc1ccccc1-c1ccc([C@H]2CNCC[C@@]23OCc2cc(F)c(F)cc23)c(C)c1
pIC50 (Renin [1]): 9.77
pIC50 (Renin [2]): 8.89
inhibition at 0.5 h, 10 µM (CYP3A4 [3]): 68%
pIC50 [5]: 5.29
activity at 10 µM (CYP3A4 [4]): 88%

SMILES: CCC(=O)NCCc1ccccc1-c1ccc([C@H]2CNCC[C@@H]2c2ccn(C)c(=O)c2)c(Cl)c1
pIC50 (Renin [1]): 8.32
pIC50 (Renin [2]): 8.10
inhibition at 0.5 h, 10 µM (CYP3A4 [3]): 21%
pIC50 [5]: 5.55
activity at 10 µM (CYP3A4 [4]): 92%

SMILES: CCOC(=O)NCCc1ccccc1-c1ccc([C@H]2CNCC[C@@H]2c2ccn(C)c(=O)c2)c(Cl)c1
pIC50 (Renin [1]): 7.96
pIC50 (Renin [2]): 7.55
inhibition at 0.5 h, 10 µM (CYP3A4 [3]): 58%
pIC50 [5]: 5.49
activity at 10 µM (CYP3A4 [4]): 91%

SMILES: CC(=O)NCCc1ccccc1-c1ccc([C@H]2CNCC[C@@]23OC(=O)c2cc(F)c(F)cc23)c(C)c1
pIC50 (Renin [1]): 9.85
pIC50 (Renin [2]): 8.80
inhibition at 0.5 h, 10 µM (CYP3A4 [3]): 88%
pIC50 [5]: 4.89
activity at 10 µM (CYP3A4 [4]): 80%

SMILES: CC(=O)NCCc1ccccc1-c1ccc([C@H]2CNCC[C@@H]2c2ccn(C)c(=O)c2)c(Cl)c1.Cl
Vd [7]: 25 L/kg
bioavailability [8]: 30%
half-life [9]: 6.2 h
Time (Rattus norvegicus [10]): 24 h
Activity (Rattus norvegicus [11]): 32 mmHg
half-life [12]: 4 h
Cmax [13]: 350 nM
Cmax [6]: 450 nM
Vd [14]: 4.6 L/kg
bioavailability [15]: 12%
clearance [16]: 115 mL/min/kg
clearance [17]: 24 mL/min/kg

Now from value to compound, other results behind:

pIC50 (Renin [1]): 8.85
pIC50 (Renin [2]): 8.44
inhibition at 0.5 h, 10 µM (CYP3A4 [3]): 55%
activity at 10 µM (CYP3A4 [4]): 98%
SMILES: CC(=O)NCCc1ccccc1-c1ccc([C@H]2CNCC[C@@H]2c2cccnc2)c(Cl)c1

inhibition at 0.5 h, 10 µM (CYP3A4 [3]): 37%
activity at 10 µM (CYP3A4 [4]): 76%
SMILES: COCC(F)(F)COCc1ccc([C@@]2(O)CCNC[C@@H]2c2ccc(-c3ccccc3CCNC(C)=O)cc2C)cc1
pIC50 [5]: 5.01

inhibition at 0.5 h, 10 µM (CYP3A4 [3]): 0%
activity at 10 µM (CYP3A4 [4]): 97%
SMILES: CC(=O)NCCc1ccccc1-c1ccc([C@H]2CNCC[C@@H]2c2ccn(C)c(=O)c2)c(Cl)c1
pIC50 [5]: 5.24

pIC50 (Renin [1]): 8.45
pIC50 (Renin [2]): 8.21
inhibition at 0.5 h, 10 µM (CYP3A4 [3]): 46%
activity at 10 µM (CYP3A4 [4]): 92%
SMILES: COC(=O)NCCc1ccccc1-c1ccc([C@H]2CNCC[C@@H]2c2ccn(C)c(=O)c2)c(Cl)c1

pIC50 (Renin [1]): 7.13
pIC50 (Renin [2]): 7.01
SMILES: COCC(=O)NCCc1ccccc1-c1ccc([C@H]2CNCC[C@@H]2c2ccn(C)c(=O)c2)c(Cl)c1

pIC50 (Renin [1]): 9.30
pIC50 (Renin [2]): 8.31
inhibition at 0.5 h, 10 µM (CYP3A4 [3]): 40%
activity at 10 µM (CYP3A4 [4]): 87%
SMILES: CC(=O)NCCc1ccccc1-c1ccc([C@H]2CNCC[C@]2(O)c2ccc(F)c(F)c2)c(C)c1
pIC50 [5]: 5.38

inhibition at 0.5 h, 10 µM (CYP3A4 [3]): 72%
activity at 10 µM (CYP3A4 [4]): 88%
SMILES: COC[C@H](C)COCc1ccc([C@@]2(O)CCNC[C@@H]2c2ccc(-c3ccccc3CCNC(C)=O)cc2C)cc1
pIC50 [5]: 5.05

Cmax [6]: 440 nM
inhibition at 0.5 h, 10 µM (CYP3A4 [3]): 74%
activity at 10 µM (CYP3A4 [4]): 53%
SMILES: CC(=O)NCCc1ccccc1-c1ccc([C@@H](CN)Cc2ccc(OCCOc3c(Cl)cc(C)cc3Cl)cc2)c(C)c1.Cl
